The source of these data is ChEMBL document CHEMBL1153232, “Synthesis and screening of a CaaL peptide library versus FTase reveals a surprising number of substrates” (Bioorg Med Chem Lett, 2010).

Activity calls are given as the source filed them. The calls are words filed in the database; no cut-off is given here. Peptide text beside a SMILES is read from it. * marks the point of attachment. Dansyl = CN(C)c1cccc2c(S(=O)(=O)*)cccc12

In assay [1] the target is Protein farnesyltransferase subunit beta (Homo sapiens) (UniProt P49356). In words: Ratio of kcat to km for FTase in presence of farnesyl diphosphate. The method, boiled down:
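Steady-state kinetics at saturating FPP (10 μM), 0.2-10 μM dansyl peptide, 20-100 nM FTase (at least 5-fold below peptide). Buffer: 50 mM HEPPSO pH 7.8, 5 mM TCEP, 5 mM MgCl2, 25 °C. Peptide preincubated 20 min in buffer, then FTase and FPP added. Fluorescence (ex 340, em 520 nm) followed over time and converted to kcat/KM.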

For assay [2] the target is unchanged. In words: Substrate activity for FTase assessed as increase in fluorescence by spectrofluorimetry in presence of farnesyl diphosphate relative to DnGCVLS. Further details: concentration or dose not given beside the values.
The target is the same in assay [3]. In words: Activity at FTase assessed as formation of farnesylated peptide after 60 mins by HPLC. The method, boiled down: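 Peptide (3 μM) with 9 μM FPP and recombinant mammalian FTase (0.05 μM), incubated 60 min. HPLC scored conversion to farnesylated peptide: complete; nearly complete; 25% to 50%; less than 25%; no product.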

Protein farnesyltransferase subunit beta (Homo sapiens), sequence (P49356 whole entry): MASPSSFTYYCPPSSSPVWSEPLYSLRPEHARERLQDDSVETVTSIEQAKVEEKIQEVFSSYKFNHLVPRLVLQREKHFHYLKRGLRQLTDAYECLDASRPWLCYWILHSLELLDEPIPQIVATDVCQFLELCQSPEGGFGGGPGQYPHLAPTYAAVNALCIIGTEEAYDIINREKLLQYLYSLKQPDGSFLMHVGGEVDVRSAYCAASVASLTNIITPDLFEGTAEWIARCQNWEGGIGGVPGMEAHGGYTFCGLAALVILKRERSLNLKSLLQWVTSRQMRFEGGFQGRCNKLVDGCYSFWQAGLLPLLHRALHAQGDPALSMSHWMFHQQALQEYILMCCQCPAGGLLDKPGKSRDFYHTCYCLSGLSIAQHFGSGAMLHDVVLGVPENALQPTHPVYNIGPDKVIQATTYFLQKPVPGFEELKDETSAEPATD

Regarding `CC[C@H](C)[C@H](NC(=O)[C@@H](NC(=O)[C@H](CS)NC(=O)CNS(=O)(=O)c1cccc2c(N(C)C)cccc12)[C@@H](C)O)C(=O)N[C@@H](CC(C)C)C(=O)O` (Dansyl-GCTIL-OH), the Ratio in assay [1] was determined as 33 mM⁻¹ s⁻¹. Besides, the Activity in assay [2] came to 45%. For the same compound, in assay [3], the outcome was Active.
`CC[C@H](C)[C@H](NC(=O)[C@@H](NC(=O)[C@H](CS)NC(=O)CNS(=O)(=O)c1cccc2c(N(C)C)cccc12)C(C)C)C(=O)N[C@@H](CC(C)C)C(=O)O` (Dansyl-GCVIL-OH): the Ratio in assay [1] came to 47 mM⁻¹ s⁻¹. Besides, in assay [2], the Activity amounted to 52%. The result in assay [3] was Active.
For `CC[C@H](C)[C@H](NC(=O)[C@H](CS)NC(=O)CNS(=O)(=O)c1cccc2c(N(C)C)cccc12)C(=O)N[C@H](C(=O)N[C@@H](CC(C)C)C(=O)O)[C@@H](C)CC` (Dansyl-GCIIL-OH), the Ratio in assay [1] was found to be 43 mM⁻¹ s⁻¹. Also, the Activity in assay [2] stood at 101%. Also, the result in assay [3] was Active.
`CC[C@H](C)[C@H](NC(=O)[C@H](CC(N)=O)NC(=O)[C@H](CS)NC(=O)CNS(=O)(=O)c1cccc2c(N(C)C)cccc12)C(=O)N[C@@H](CC(C)C)C(=O)O` (Dansyl-GCNIL-OH): in assay [1], the Ratio was 12 mM⁻¹ s⁻¹. Further, the Activity in assay [2] amounted to 22%. The result in assay [3] was Active.
Turning to `CSCC[C@H](NC(=O)[C@H](CC(C)C)NC(=O)[C@H](CS)NC(=O)CNS(=O)(=O)c1cccc2c(N(C)C)cccc12)C(=O)N[C@@H](CC(C)C)C(=O)O` (Dansyl-GCLML-OH), in assay [1], the Ratio is 8.1 mM⁻¹ s⁻¹. Further, the Activity in assay [2] stood at 9%. Further, the result in assay [3] was Active.
